Values joined by “and” are separate entries in the source; they are usually repeats but may differ in a detail not shown here. Equal values may be shown once.
How the values were obtained:
Mus musculus [1] = assay: Effect on spermatogenic index single oral dose of 3 mg/kg was given and the change after 3 hr of dosing was observed.; assay type: functional
Method in brief: (§1)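 Male CD-1 outbred Swiss albino mice, single oral gavage in acetate buffer pH 5 (10 mL/kg), 3, 10 or 30 mg/kg, plus vehicle control. Killed on day 1, 3 or 14 after dosing (times are days, not hours). Testes removed, right and left weighed separately, sectioned for histology and scored on a 0–6 spermatogenic index. Body weight change recorded. Mean ± SEM, n = 5; p < 0.05 versus control.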

Mus musculus [2] = assay: Tested for its effect on spermatogenic index 3 days after single oral dose (90 mg/kg); assay type: functional
Method in brief: (§2)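 CD-1 outbred Swiss albino male mice, 5 per dose, single gavage on day 0 at 10 mL/kg. Vehicle was 0.15 M acetate buffer pH 5, ethanol/Tween-20/water (3:7:90), or 1% Tween-20 in water. CO2 euthanasia 72 h later. Testes weighed and histologically scored (spermatogenic index 0–6). Values are % reduction versus the assay's vehicle control. Positive control was 30 mg/kg of the parent compound. Significance by Dunnett's one-tailed t-test, p < 0.05.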

Mus musculus [3] = assay: Tested for its effect on mouse testes weight 3 days after single sub cutaneous (10 mg/kg); assay type: functional, Testis
Method in brief: (§3)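 CD-1 outbred Swiss albino male mice, 5 per dose, single subcutaneous injection on day 0 at 10 mL/kg in ethanol/Tween-20/water (3:7:90). Killed 72 h later. Testes weighed and scored for spermatogenic index (0–6). Results are % reduction versus vehicle control. Each assay included a 30 mg/kg positive control. Dunnett's one-tailed t-test, p < 0.05. Oral versus sc route compared by ANOVA.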

Mus musculus [4] = assay: Effect on change in body weight single oral dose of 10 mg/kg was given and the change after 14 hr of dosing was observed.; assay type: functional; method in brief: as §1
Mus musculus [5] = assay: Tested for its effect on spermatogenic index 3 days after single oral dose (10 mg/kg); assay type: functional
Method in brief: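 Male CD-1 (ICR) mice, 7 weeks old on arrival, 5 per dose, single gavage of 10 mL/kg on day 0. Vehicle was 0.15 M acetate buffer pH 5, ethanol/Tween-20/water 3:7:90, or 1% Tween-20. Mice were killed with CO2 at 72 h and testes weighed and scored for spermatogenic index (0–6 scale). Results are % reduction versus the vehicle control. Dunnett's one-tailed t-test.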

Mus musculus [6] = assay: Effect on right testes weight single oral dose of 10 mg/kg was given and the change after 1 hr of dosing was observed.; assay type: functional, Testis; method in brief: as §1
Mus musculus [7] = assay: Effect on right testes weight single oral dose of 3 mg/kg was given and the change after 1 hr of dosing was observed. Data are given as mean +/- SEM (N=5), P<0.05, compared to control; assay type: functional, Testis; method in brief: as §1
Mus musculus [8] = assay: Tested for its effect on spermatogenic index 3 days after single oral dose (30 mg/kg); assay type: functional; method in brief: as §2
Mus musculus [9] = assay: Effect on left testes body weight single oral dose of 3 mg/kg was given and the change after 14 hr of dosing was observed.; assay type: functional, Testis; method in brief: as §1
Mus musculus [10] = assay: tested for its effect on spermatogenic index 3 days after single sub cutaneous dose (10 mg/kg); assay type: functional
Method in brief: (§4)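 CD-1 male mice, 5/dose, injected subcutaneously once (10 mL/kg) on day 0 in ethanol/Tween-20/water (3:7:90); vehicle and positive controls included. Killed by CO2 after 72 h; testes weighed and sectioned, with histology scored as a 0–6 spermatogenic index. Both read-outs given as % reduction from control; Dunnett's one-tailed t-test.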

Mus musculus [11] = assay: Tested for its effect on mouse testes weight 3 days after single oral dose (90 mg/kg); assay type: functional, Testis; method in brief: as §2
Mus musculus [12] = assay: tested for its effect on mouse testes weight 3 days after single oral dose (1 mg/kg); assay type: functional, Testis
Method in brief: (§5)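 Male CD-1 (ICR)BR outbred Swiss albino mice, 5/dose, given one oral gavage dose (10 mL/kg) on day 0 in 0.15 M acetate buffer pH 5, ethanol/Tween-20/water (3:7:90), or 1% Tween-20 in water; vehicle and positive-control groups in each assay. Killed by CO2 72 h later; testes weighed. Expressed as % reduction versus vehicle control; Dunnett's one-tailed t-test.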

Mus musculus [13] = assay: Effect on spermatogenic index single oral dose of 3 mg/kg was given and the change after 1 hr of dosing was observed.; assay type: functional; method in brief: as §1
Mus musculus [14] = assay: Effect on right testes weight single oral dose of 10 mg/kg was given and the change after 3 hr of dosing was observed.; assay type: functional, Testis; method in brief: as §1
Mus musculus [15] = assay: Tested for its effect on mouse testes weight 3 days after single oral dose (1 mg/kg); assay type: functional, Testis; method in brief: as §2
Mus musculus [16] = assay: tested for its effect on spermatogenic index 3 days after single oral dose (30 mg/kg); assay type: functional
Method in brief: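 Male CD-1 (ICR)BR outbred Swiss albino mice, 5/dose, single oral gavage dose (10 mL/kg) on day 0 in acetate buffer pH 5 or Tween-20-based vehicle; killed 72 h later. Testis cross-sections scored histologically on a 0–6 spermatogenic index (Sertoli only to >100 late spermatids/tubule). Reported as % reduction versus vehicle control; Dunnett's one-tailed t-test.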

Mus musculus [17] = assay: Effect on left testes body weight single oral dose of 10 mg/kg was given and the change after 14 hr of dosing was observed.; assay type: functional, Testis; method in brief: as §1
Mus musculus [18] = assay: Effect on left testes body weight single oral dose of 10 mg/kg was given and the change after 3 hr of dosing was observed.; assay type: functional, Testis; method in brief: as §1
Mus musculus [19] = assay: tested for its effect on testes weight 3 days after single oral dose (30 mg/kg); assay type: functional, Testis; method in brief: as §5
Mus musculus [20] = assay: Tested for its effect on testes weight 3 days after single oral dose (90 mg/kg); assay type: functional, Testis; method in brief: as §2
Mus musculus [21] = assay: Effect on left testes body weight single oral dose of 10 mg/kg was given and the change after 1 h of dosing was observed.; assay type: functional, Testis; method in brief: as §1
Mus musculus [22] = assay: Tested for its effect on testes weight 3 days after single sub cutaneous dose (10 mg/kg); assay type: functional, Testis; method in brief: as §3
Mus musculus [23] = assay: Tested for its effect on testes weight 3 days after single oral dose (30 mg/kg); assay type: functional, Testis; method in brief: as §2
Mus musculus [24] = organism: Mus musculus; assay: Tested for its effect on spermatogenic index 3 days after single sub cutaneous dose; assay type: functional; method in brief: as §3
Mus musculus [25] = assay: Tested for its effect on mouse testes weight 3 days after single oral dose (10 mg/kg); assay type: functional, Testis; method in brief: as §2
Mus musculus [26] = assay: Tested for its effect on spermatogenic index 3 days after single oral dose (30 mg/kg),; assay type: functional; method in brief: as §2
Mus musculus [27] = assay: Tested for its effect on spermatogenic index 3 days after single sub cutaneous dose (10 mg/kg); assay type: functional
Method in brief: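 Single subcutaneous injection, 10 mL/kg, to male CD-1 mice (5 per dose) in ethanol/Tween-20/water (3:7:90, v/v/v) on day 0. Mice were killed at 72 h; testes were weighed and histology scored for spermatogenic index (0–6). Results are % reduction from the vehicle control, with a 30 mg/kg positive control group. Dunnett's one-tailed t-test.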

Mus musculus [28] = assay: Effect on left testes body weight single oral dose of 3 mg/kg was given and the change after 3 hr of dosing was observed.; assay type: functional, Testis; method in brief: as §1
Mus musculus [29] = assay: tested for its effect on mouse testes weight 3 days after single oral dose (3 mg/kg); assay type: functional, Testis; method in brief: as §5
Mus musculus [30] = assay: Effect on spermatogenic index single oral dose of 30 mg/kg was given and the change after 3 hr of dosing was observed.; assay type: functional; method in brief: as §1
Mus musculus [31] = assay: Tested for its effect on mouse testes weight 3 days after single oral dose (30 mg/kg); assay type: functional, Testis; method in brief: as §2
Mus musculus [32] = assay: tested for its effect on testes weight 3 days after single sub cutaneous dose (10 mg/kg); assay type: functional, Testis; method in brief: as §4
Mus musculus [33] = assay: Effect on right testes weight single oral dose of 30 mg/kg was given and the change after 3 hr of dosing was observed.; assay type: functional, Testis; method in brief: as §1
Mus musculus [34] = assay: Effect on right testes weight single oral dose of 30 mg/kg was given and the change after 1 hr of dosing was observed; assay type: functional, Testis; method in brief: as §1

SMILES: CCN1CC[C@H]2[C@H](c3ccc(C)cc3)c3cc(C)ccc3[C@H]2C1.Cl
- Spermatogenic index (Mus musculus [1]): 5.8
- Reduction (Mus musculus [2]): -9%
- Reduction (Mus musculus [3]): -3%
- Change in body weight (Mus musculus [4]): 3.18 g
- Reduction (Mus musculus [5]): 31%
- Spermatogenic index (Mus musculus [6]): 4
- Testes weight (Mus musculus [6]): 88.2 mg
- Testes weight (Mus musculus [7]): 104.9 mg
- Reduction (Mus musculus [8]): 50% and 39%
- Testes weight (Mus musculus [9]): 119.3 mg
- Reduction (Mus musculus [10]): 41%
- Reduction (Mus musculus [11]): 10%
- Reduction (Mus musculus [12]): 25%
- Spermatogenic index (Mus musculus [13]): 6
- Spermatogenic index (Mus musculus [14]): 5.1
- Testes weight (Mus musculus [14]): 112.3 mg
- Reduction (Mus musculus [15]): 11%
- Reduction (Mus musculus [16]): 62%
- Testes weight (Mus musculus [17]): 101.6 mg
- Testes weight (Mus musculus [18]): 107.8 mg
- Reduction (Mus musculus [19]): 43%
- Reduction (Mus musculus [20]): 4%
- Testes weight (Mus musculus [21]): 88.5 mg
- Reduction (Mus musculus [22]): -11%
- Reduction (Mus musculus [23]): 10%
- Reduction (Mus musculus [24]): 0%
- Reduction (Mus musculus [25]): 10%
- Reduction (Mus musculus [26]): 9%
- Reduction (Mus musculus [27]): 0% and 10%
- Testes weight (Mus musculus [28]): 106.1 mg
- Reduction (Mus musculus [29]): 13%
- Spermatogenic index (Mus musculus [30]): 3
- Reduction (Mus musculus [31]): 24%
- Reduction (Mus musculus [32]): 12%
- Testes weight (Mus musculus [33]): 81 mg
- Testes weight (Mus musculus [34]): 93.9 mg
